Molecules are shown by their SMILES. Active and inactive are the calls of the source. No cut-off for these calls is given here.

In ChEMBL document CHEMBL3792341, “Substituted quinazolinones as kinase inhibitors endowed with anti-fibrotic properties” (Eur J Med Chem, 2016) one finds inhibition and Activity data, which are given here for 12 compounds.

The target in data set [1] is Vascular endothelial growth factor receptor 2 (Homo sapiens) (UniProt P35968). The data set is described as follows: Inhibition of human KDR using […] as substrate at 1 uM measured after 20 mins at 30 degC by liquid scintillation counting method in presence of [gamma-32P]-ATP.
Chain of Vascular endothelial growth factor receptor 2 (Homo sapiens) (P35968 whole entry): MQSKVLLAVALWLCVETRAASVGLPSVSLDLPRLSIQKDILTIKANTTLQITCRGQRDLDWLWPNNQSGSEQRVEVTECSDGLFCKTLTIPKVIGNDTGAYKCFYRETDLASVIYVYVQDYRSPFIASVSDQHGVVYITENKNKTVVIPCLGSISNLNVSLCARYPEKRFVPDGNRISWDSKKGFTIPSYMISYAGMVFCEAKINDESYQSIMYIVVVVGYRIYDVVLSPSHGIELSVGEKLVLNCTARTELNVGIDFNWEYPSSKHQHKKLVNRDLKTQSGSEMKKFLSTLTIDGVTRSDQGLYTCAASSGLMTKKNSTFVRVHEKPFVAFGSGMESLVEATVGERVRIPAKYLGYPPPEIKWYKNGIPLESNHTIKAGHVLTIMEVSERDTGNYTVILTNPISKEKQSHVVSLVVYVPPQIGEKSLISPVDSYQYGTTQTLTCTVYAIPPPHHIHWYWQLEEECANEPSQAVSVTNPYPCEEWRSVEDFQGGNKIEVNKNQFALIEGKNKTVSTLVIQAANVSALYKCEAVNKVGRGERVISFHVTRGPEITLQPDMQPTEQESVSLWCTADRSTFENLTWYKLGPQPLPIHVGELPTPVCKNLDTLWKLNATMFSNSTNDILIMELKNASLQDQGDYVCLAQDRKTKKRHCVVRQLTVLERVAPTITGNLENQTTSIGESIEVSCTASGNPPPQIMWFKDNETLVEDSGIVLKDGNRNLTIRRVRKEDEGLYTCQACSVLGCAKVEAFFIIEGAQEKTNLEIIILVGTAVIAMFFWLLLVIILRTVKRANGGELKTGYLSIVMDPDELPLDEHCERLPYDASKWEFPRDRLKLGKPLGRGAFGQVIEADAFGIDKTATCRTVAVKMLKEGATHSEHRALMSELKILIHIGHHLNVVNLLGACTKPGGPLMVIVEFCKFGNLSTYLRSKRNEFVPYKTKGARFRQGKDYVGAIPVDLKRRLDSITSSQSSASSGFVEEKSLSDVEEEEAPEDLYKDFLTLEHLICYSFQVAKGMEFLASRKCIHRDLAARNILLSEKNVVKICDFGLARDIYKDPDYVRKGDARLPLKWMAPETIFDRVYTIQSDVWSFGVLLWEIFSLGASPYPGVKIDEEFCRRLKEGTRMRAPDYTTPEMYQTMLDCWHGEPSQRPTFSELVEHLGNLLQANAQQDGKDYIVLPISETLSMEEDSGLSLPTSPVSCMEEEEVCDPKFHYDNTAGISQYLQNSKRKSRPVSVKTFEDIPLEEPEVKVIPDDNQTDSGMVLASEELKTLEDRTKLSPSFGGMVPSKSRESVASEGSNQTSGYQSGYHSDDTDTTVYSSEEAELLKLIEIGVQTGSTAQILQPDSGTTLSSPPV
Data set [2] concerns the target Fibroblast growth factor receptor 1 (Homo sapiens) (UniProt P11362). The data set is described as follows: Inhibition of human FGFR1 using myelin basic protein as substrate at 1 uM measured after 20 mins at 30 degC by liquid scintillation counting method in presence of [gamma-32P]-ATP.
The target of data set [3] is Tyrosine-protein kinase ABL1 (Homo sapiens) (UniProt P00519). The data set is described as follows: Inhibition of human Abl1 using myelin basic protein as substrate at 1 uM measured after 20 mins at 30 degC by liquid scintillation counting method in presence of [gamma-32P]-ATP.
Chain of Tyrosine-protein kinase ABL1 (Homo sapiens) (P00519 whole entry): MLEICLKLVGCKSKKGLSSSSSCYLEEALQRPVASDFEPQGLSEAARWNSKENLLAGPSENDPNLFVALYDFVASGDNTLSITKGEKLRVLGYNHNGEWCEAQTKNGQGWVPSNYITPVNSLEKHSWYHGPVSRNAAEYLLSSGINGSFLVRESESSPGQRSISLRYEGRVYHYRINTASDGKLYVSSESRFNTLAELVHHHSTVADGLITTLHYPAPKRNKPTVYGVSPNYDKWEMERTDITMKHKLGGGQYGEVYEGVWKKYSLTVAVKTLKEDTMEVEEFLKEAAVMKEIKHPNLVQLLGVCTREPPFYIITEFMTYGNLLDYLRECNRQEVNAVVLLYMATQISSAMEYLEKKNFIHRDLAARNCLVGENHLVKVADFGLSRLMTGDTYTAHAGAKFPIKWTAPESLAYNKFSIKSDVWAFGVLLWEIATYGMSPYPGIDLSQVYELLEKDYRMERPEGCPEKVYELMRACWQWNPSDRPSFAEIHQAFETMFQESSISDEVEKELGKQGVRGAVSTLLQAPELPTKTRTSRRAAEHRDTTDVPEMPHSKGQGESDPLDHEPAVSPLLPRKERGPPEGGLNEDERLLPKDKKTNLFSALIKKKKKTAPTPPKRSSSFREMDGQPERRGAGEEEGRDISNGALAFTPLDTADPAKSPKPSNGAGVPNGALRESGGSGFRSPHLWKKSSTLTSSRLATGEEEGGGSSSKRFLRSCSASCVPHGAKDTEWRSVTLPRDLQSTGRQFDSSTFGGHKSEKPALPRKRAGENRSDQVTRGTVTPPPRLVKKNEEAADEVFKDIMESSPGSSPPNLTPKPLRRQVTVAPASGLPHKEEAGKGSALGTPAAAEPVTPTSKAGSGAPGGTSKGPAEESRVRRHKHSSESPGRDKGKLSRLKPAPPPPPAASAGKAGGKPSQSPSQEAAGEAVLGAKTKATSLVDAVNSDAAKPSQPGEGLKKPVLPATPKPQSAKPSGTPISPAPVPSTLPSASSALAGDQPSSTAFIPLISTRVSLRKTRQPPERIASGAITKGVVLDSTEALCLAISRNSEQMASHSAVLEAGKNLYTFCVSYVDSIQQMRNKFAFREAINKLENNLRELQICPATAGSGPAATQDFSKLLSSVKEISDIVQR
In data set [4] the target is Proto-oncogene tyrosine-protein kinase Src (Homo sapiens) (UniProt P12931). Put plainly: Inhibition of human Src using myelin basic protein as substrate at 1 uM measured after 20 mins at 30 degC by liquid scintillation counting method in presence of [gamma-32P]-ATP.
Chain of Proto-oncogene tyrosine-protein kinase Src (Homo sapiens) (P12931 2-536 limits assumed): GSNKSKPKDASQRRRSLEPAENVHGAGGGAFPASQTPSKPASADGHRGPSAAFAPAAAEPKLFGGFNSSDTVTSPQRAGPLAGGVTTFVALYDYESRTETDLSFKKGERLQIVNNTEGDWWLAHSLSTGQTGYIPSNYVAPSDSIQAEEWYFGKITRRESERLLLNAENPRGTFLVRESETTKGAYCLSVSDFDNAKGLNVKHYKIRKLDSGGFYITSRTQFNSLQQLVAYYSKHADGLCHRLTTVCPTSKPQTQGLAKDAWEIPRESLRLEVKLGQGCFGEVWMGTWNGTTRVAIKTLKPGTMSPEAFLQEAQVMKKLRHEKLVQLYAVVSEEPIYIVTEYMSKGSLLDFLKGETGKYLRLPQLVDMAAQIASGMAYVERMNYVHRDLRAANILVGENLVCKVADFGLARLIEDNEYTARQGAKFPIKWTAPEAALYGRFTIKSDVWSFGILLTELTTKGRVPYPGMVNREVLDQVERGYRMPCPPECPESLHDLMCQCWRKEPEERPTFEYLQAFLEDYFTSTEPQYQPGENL
Data set [5] has as its target Platelet-derived growth factor receptor beta (Homo sapiens) (UniProt P09619). The data set is described as follows: Inhibition of human PDGFR-beta at 1 uM measured after 20 mins at 30 degC by liquid scintillation counting method in presence of [gamma-32P]-ATP.
Data set [6] concerns the target Serine/threonine-protein kinase mTOR (Homo sapiens) (UniProt P42345). Put plainly: Inhibition of human mTOR using PHAS-1 as substrate at 1 uM measured after 20 mins at 30 degC by liquid scintillation counting method in presence of [gamma-32P]-ATP.
The species entered for data set [7] is Homo sapiens. Put plainly: Inhibition of human PI3K using phosphatidylinositol 4,5-diphosphate as substrate at 1 uM measured after 20 mins at 30 degC by liquid scintillation counting method in presence of [gamma-32P]-ATP.
Data set [8] in a line: Reduction of COL1A1 mRNA expression in healthy human HSC cells at 1 uM by RT-PCR analysis. It counts as functional, cell-based. The essentials: (§1)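 HSCs or ISEMFs were treated with compound for 24 h. Total RNA was extracted and DNase I-treated, then used for quantitative PCR of the target transcript. Values were normalized to 18S rRNA and relative change was calculated by the ΔΔCT method. Triplicate per isolated cell batch.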

The nature of data set [9]: Reduction of COL1A1 mRNA expression in crohn's disease patient isolated ISEMF at 1 uM by RT-PCR analysis. The note with it: Homo sapiens. It counts as functional. The essentials:
as §1

The nature of data set [10]: Reduction of COL1A1 mRNA expression in healthy human ISEMF at 1 uM by RT-PCR analysis. It counts as functional. The essentials:
as §1

Data set [11] is described as follows: Reduction of FN1 mRNA expression in human HSC cells at 1 uM by RT-PCR analysis. Type of data set: functional, cell-based. Put shortly:
as §1

A short description of data set [12]: Reduction of FN1 mRNA expression in healthy human ISEMF at 1 uM by RT-PCR analysis. Type of data set: functional. The essentials:
as §1

The nature of data set [13]: Reduction of FN1 mRNA expression in crohn's disease patient isolated ISEMF at 1 uM by RT-PCR analysis. Type of data set: functional. The note with it: Homo sapiens. Put shortly:
as §1

A short description of data set [14]: Reduction of TIMP1 mRNA expression in human HSC cells at 1 uM by RT-PCR analysis. Type of data set: functional, cell-based. The essentials: as §1
Data set [15] can be described thus: Reduction of TIMP1 mRNA expression in healthy human ISEMF at 1 uM by RT-PCR analysis. It counts as functional. Put shortly:
as §1

The nature of data set [16]: Reduction of TIMP1 mRNA expression in crohn's disease patient isolated ISEMF at 1 uM by RT-PCR analysis. Type of data set: functional. The note with it: Homo sapiens. Put shortly: as §1
A short description of data set [17]: Cytotoxicity against human HSC cells assessed as cell viability at 1 uM after 72 hrs by MTT assay. Type of data set: cell-based. Put shortly: (§2)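 MTT viability in primary human HSCs or ISEMFs seeded at 2 × 10³ cells/well. Cells were exposed to compound for 72 h, then to MTT 0.50 mg/ml for 4 h. Viability is expressed as % of the respective untreated cells. Triplicate per isolated cell batch.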

A short description of data set [18]: Cytotoxicity against healthy human ISEMF assessed as cell viability at 1 uM after 72 hrs by MTT assay. The essentials: as §2
Data set [19] in a line: Cytotoxicity against crohn's disease patient isolated ISEMF assessed as cell viability at 1 uM after 72 hrs by MTT assay. The note with it: human. The essentials: as §2

Chain of Fibroblast growth factor receptor 1 (Homo sapiens) (P11362 22-822 limits assumed): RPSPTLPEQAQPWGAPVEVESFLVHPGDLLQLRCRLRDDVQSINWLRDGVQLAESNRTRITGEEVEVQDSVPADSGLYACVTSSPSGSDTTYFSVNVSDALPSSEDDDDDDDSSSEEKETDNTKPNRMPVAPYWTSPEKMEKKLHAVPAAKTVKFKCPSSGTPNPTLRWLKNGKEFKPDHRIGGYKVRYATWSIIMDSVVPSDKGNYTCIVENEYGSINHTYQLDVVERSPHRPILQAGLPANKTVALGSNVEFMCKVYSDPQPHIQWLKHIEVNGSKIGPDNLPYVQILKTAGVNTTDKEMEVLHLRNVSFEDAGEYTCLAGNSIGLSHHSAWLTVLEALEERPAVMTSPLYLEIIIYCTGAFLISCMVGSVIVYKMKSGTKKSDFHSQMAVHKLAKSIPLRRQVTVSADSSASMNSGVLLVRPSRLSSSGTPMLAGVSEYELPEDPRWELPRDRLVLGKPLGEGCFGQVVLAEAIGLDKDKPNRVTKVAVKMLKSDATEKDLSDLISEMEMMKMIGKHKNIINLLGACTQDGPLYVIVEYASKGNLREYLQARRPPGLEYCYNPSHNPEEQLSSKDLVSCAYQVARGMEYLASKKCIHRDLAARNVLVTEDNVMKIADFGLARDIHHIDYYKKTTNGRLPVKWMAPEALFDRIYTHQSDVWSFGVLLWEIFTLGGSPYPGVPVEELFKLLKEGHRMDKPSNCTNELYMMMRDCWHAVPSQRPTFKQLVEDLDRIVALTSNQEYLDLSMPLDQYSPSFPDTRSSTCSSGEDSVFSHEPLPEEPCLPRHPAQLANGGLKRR
Chain of Platelet-derived growth factor receptor beta (Homo sapiens) (P09619 whole entry): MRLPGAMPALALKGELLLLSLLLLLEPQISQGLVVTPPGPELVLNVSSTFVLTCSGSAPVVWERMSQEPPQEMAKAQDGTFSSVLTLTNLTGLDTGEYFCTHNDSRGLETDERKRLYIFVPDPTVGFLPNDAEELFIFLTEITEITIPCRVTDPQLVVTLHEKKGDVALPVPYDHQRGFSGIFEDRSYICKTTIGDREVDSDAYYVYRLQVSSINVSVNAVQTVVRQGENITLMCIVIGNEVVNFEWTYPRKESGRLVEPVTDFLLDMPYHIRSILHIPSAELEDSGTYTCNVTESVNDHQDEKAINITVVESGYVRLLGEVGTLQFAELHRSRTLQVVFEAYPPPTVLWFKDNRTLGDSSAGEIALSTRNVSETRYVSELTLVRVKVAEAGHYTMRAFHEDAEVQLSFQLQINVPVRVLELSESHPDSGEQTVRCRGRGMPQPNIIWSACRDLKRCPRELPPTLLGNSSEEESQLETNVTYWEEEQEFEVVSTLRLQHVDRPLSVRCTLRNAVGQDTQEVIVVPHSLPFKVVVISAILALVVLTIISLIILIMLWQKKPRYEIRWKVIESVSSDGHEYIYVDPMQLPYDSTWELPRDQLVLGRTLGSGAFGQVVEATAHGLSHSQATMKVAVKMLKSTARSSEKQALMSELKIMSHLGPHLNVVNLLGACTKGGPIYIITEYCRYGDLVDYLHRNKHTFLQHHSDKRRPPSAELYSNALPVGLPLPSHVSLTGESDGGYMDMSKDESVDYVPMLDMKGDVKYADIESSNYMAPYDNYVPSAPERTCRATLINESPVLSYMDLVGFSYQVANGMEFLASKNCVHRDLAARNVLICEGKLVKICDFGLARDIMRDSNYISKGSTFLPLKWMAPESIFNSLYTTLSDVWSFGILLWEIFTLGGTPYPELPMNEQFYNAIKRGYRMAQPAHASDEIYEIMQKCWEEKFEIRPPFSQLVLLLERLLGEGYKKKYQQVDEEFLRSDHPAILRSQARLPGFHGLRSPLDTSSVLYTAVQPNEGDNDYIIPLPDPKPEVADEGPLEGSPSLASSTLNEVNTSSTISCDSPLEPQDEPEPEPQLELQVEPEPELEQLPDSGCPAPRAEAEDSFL

For the compound `O=c1c2cc3c(cc2ncn1Cc1ccc(-c2ccccc2)cc1)OCO3`, the inhibition in data set [1] came out at 25%; in data set [2] it was 6%; in data set [3] it was 4%; in data set [4] it was 0%; in data set [5], 4%; in [6], 10%. For the same compound, the inhibition in [7] turned out to be 0%.

In the case of `Clc1ccc(Nc2nnc(Cc3ccncc3)c3ccccc23)cc1` [VATALANIB], the inhibition in [2] came out at 31%; in [3] it was 25%; in data set [4], 16%; in data set [5], 72%; in data set [6], 49%; in data set [7], 18%. For the same compound, the outcome in data set [8], in data set [9], in data set [10], in data set [11], in data set [13] and in [14] was Active. Moreover, the outcome in [16] was Active. In addition, the outcome in [12] and in data set [15] was inactive. The Activity result in data set [17], in data set [18] and in data set [19] was “Toxic” in each case.

Turning to `COc1cc2ncn(CC(=O)c3ccc(Br)cc3)c(=O)c2cc1OC`, the inhibition is 53% in data set [1]; 7% in [2]; 0% in data set [3]; 4% in data set [4]; 1% in data set [5]; 17% in [6]. The inhibition in data set [7] stood at 0%. Further, the result in data set [11], in data set [13], in data set [14] and in data set [16] was Active. Moreover, the outcome in data set [12] and in [15] was inactive. The Activity result in data set [17], in data set [18] and in [19] was “Non-toxic” throughout.

As for `O=c1c2cc3c(cc2ncn1Cc1ccc(Br)cc1)OCCO3`, the inhibition was determined as 12% in data set [1]; 1% in [2]; 0% in data set [3]; 0% in data set [4]; 1% in [5]; 13% in data set [6]. Moreover, the inhibition in data set [7] came to 0%.

`O=c1c2cc3c(cc2ncn1Cc1cccc(Br)c1)OCCO3`: the inhibition in [1] came to 12%; in data set [2], 7%; in [3] it was 0%; in data set [4], 0%; in data set [5], 0%; in [6], 28%. For the same compound, in [7], the inhibition was determined as 28%.

In the case of `COc1cc2ncn(Cc3ccc(Br)cc3)c(=O)c2cc1OC`, the inhibition is 25% in [1]; 14% in data set [2]; 0% in [3]; 0% in data set [4]; 0% in [5]; 25% in [6]. In addition, in data set [7], the inhibition was found to be 0%.

In the case of `O=c1c2cc3c(cc2ncn1Cc1ccc(-c2ccccc2)cc1)OCCO3`, the inhibition was 45% in data set [1]; 10% in [2]; 0% in data set [3]; 5% in data set [4]; 13% in [5]; 37% in data set [6]. For the same compound, the inhibition in [7] is 25%. Also, the result in data set [8], in [9] and in [10] was Active. Moreover, the Activity entry in [17], in [18] and in [19] was “Non-toxic” throughout.

Take `O=C(Cn1cnc2cc3c(cc2c1=O)OCCO3)c1ccc(Br)cc1`: the inhibition was 35% in data set [1]; 18% in data set [2]; 0% in data set [3]; 0% in [4]; 1% in data set [5]; 23% in data set [6]. Further, in [7], the inhibition turned out to be 17%. In addition, the result in [8], in data set [9] and in [10] was Active. The Activity result in data set [17], in [18] and in [19] was “Non-toxic” each time.

Take `O=c1c2cc3c(cc2ncn1Cc1cccc(-c2ccccc2)c1)OCO3`: the inhibition in data set [1] was 35%; in data set [2], 8%; in data set [3], 0%; in data set [4] it was 0%; in data set [5], 0%; in data set [6], 0%. Further, the inhibition in data set [7] was determined as 0%. The outcome in data set [8], in [9] and in data set [10] was Active. For the same compound, the Activity result in data set [17], in [18] and in data set [19] was “Non-toxic” each time.

For `COc1cc2ncn(Cc3cccc(-c4ccccc4)c3)c(=O)c2cc1OC`, the inhibition in [1] amounted to 33%; in data set [2] it was 13%; in [3], 0%; in data set [4] it was 0%; in data set [5] it was 4%; in data set [6], 34%. For the same compound, the inhibition in [7] was 21%.

Regarding `COc1cc2ncn(Cc3cccc(Br)c3)c(=O)c2cc1OC`, the inhibition in data set [1] is 31%; in data set [2] it was 11%; in data set [3] it was 0%; in [4] it was 0%; in data set [5] it was 22%; in [6], 18%. The inhibition in [7] turned out to be 15%. Moreover, the outcome in data set [8], in data set [9], in [10], in data set [11], in data set [12] and in data set [13] was inactive. Besides, the result in data set [14], in [15] and in [16] was inactive. In addition, the Activity result in data set [17], in data set [18] and in [19] was “Non-toxic” each time.

On to `O=c1c2cc3c(cc2ncn1CC(O)c1cccc(Cl)c1)OCCO3` (stereo unspecified), for which the inhibition in [1] worked out at 26%; in data set [2], 5%; in [3], 1%; in data set [4], 0%; in data set [5], 0%; in [6], 1%. In addition, the inhibition in data set [7] worked out at 0%. The result in [8], in [9], in data set [10], in data set [11], in [12] and in data set [13] was inactive. Also, the outcome in data set [14], in data set [15] and in data set [16] was inactive. The Activity result in data set [17], in data set [18] and in data set [19] was “Non-toxic” each time.
